Measured values reported in ChEMBL document CHEMBL3259728, “Design, synthesis and biological evaluation of some novel substituted quinazolines as antitumor agents” (2014).

Legend:
Assay type in all cases: functional
[1] = Growth inhibition of human Hs578T cells at 10 uM after 48 hrs by SRB assay; settings: Hs-578T, read-out: GI
Method in brief: (§1)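 NCI-60 primary one-dose screen run at the US NCI, with human tumour lines from nine cancer types. Compound added once at 10^-5 M, followed by 48 h incubation. End point was sulforhodamine B protein staining read spectrophotometrically. Result given as percent growth of treated cells against untreated controls, reported as % growth inhibition.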

MDA-MB-231 = test: Growth inhibition of human MDA-MB-231 cells at 10 uM after 48 hrs by SRB assay; settings: MDA-MB-231, 48 h, read-out: GI; method in brief: as §1
[2] = Growth inhibition of human UO31 cells at 10 uM after 48 hrs by SRB assay; settings: UO-31, 48 h, read-out: GI; method in brief: as §1
CAKI-1 = test: Growth inhibition of human CAKI-1 cells at 10 uM after 48 hrs by SRB assay; settings: CAKI-1, 48 h, read-out: GI
Method in brief: (§2)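 NCI primary one-dose screen. A single concentration of 10^-5 M was added to the cell culture, followed by 48 h incubation and an SRB protein-dye endpoint read spectrophotometrically. Results are growth percentage relative to untreated control cells, reported as % growth inhibition.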

[3] = Growth inhibition of human OVCAR4 cells at 10 uM after 48 hrs by SRB assay; settings: OVCAR-4, 48 h, read-out: GI; method in brief: as §1
IGROV-1 = test: Growth inhibition of human IGROV1 cells at 10 uM after 48 hrs by SRB assay; settings: IGROV-1, 48 h, read-out: GI; method in brief: as §1
SK-MEL-5 = test: Growth inhibition of human SK-MEL-5 cells at 10 uM after 48 hrs by SRB assay; settings: SK-MEL-5, 48 h, read-out: GI; method in brief: as §1
[4] = Growth inhibition of human LOXIMVI cells at 10 uM after 48 hrs by SRB assay; settings: LOX IMVI, read-out: GI; method in brief: as §1
SNB-75 = test: Growth inhibition of human SNB75 cells at 10 uM after 48 hrs by SRB assay; settings: SNB-75, 48 h, read-out: GI; method in brief: as §1
[5] = Growth inhibition of human HCC2998 cells at 10 uM after 48 hrs by SRB assay; settings: HCC 2998, 48 h, read-out: GI; method in brief: as §1
COLO 205 = test: Growth inhibition of human COLO205 cells at 10 uM after 48 hrs by SRB assay; settings: COLO 205, 48 h, read-out: GI; method in brief: as §2
NCI-H460 = test: Growth inhibition of human NCI-H460 cells at 10 uM after 48 hrs by SRB assay; settings: NCI-H460, 48 h, read-out: GI; method in brief: as §1
NCI-H226 = test: Growth inhibition of human NCI-H226 cells at 10 uM after 48 hrs by SRB assay; settings: NCI-H226, 48 h, read-out: GI; method in brief: as §1
HOP-62 = test: Growth inhibition of human HOP62 cells at 10 uM after 48 hrs by SRB assay; settings: HOP-62, 48 h, read-out: GI; method in brief: as §1
[6] = Growth inhibition of human EKVX cells at 10 uM after 48 hrs by SRB assay; settings: read-out: GI; method in brief: as §1
[7] = Growth inhibition of human MOLT4 cells at 10 uM after 48 hrs by SRB assay; settings: MOLT-4, 48 h, read-out: GI; method in brief: as §1
HL-60(TB) = test: Growth inhibition of human HL-60(TB) cells at 10 uM after 48 hrs by SRB assay; settings: HL-60, 48 h, read-out: GI
Method in brief: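 NCI 60-cell-line primary screen: compound added at single concentration 10^-5 M, cultures incubated 48 h; end point by sulforhodamine B protein staining read spectrophotometrically; result given as growth percentage of treated versus untreated control cells, reported as % growth inhibition.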

CCRF-CEM = test: Growth inhibition of human CCRF-CEM cells at 10 uM after 48 hrs by SRB assay; settings: read-out: GI; method in brief: as §2
[8] = Growth inhibition of human OVCAR8 cells at 10 uM after 48 hrs by SRB assay; settings: OVCAR-8, 48 h, read-out: GI; method in brief: as §1
[9] = Growth inhibition of human HOP92 cells at 10 uM after 48 hrs by SRB assay; settings: HOP-92, 48 h, read-out: GI; method in brief: as §1

SMILES	inhibition of growth at 10 µM [1] [%]	inhibition of growth at 10 µM (MDA-MB-231) [%]	inhibition of growth at 10 µM [2] [%]	inhibition of growth at 10 µM (CAKI-1) [%]	inhibition of growth at 10 µM [3] [%]	inhibition of growth at 10 µM (IGROV-1) [%]	inhibition of growth at 10 µM (SK-MEL-5) [%]	inhibition of growth at 10 µM [4] [%]	inhibition of growth at 10 µM (SNB-75) [%]	inhibition of growth at 10 µM [5] [%]	inhibition of growth at 10 µM (COLO 205) [%]	inhibition of growth at 10 µM (NCI-H460) [%]	inhibition of growth at 10 µM (NCI-H226) [%]	inhibition of growth at 10 µM (HOP-62) [%]	inhibition of growth at 10 µM [6] [%]	inhibition of growth at 10 µM [7] [%]	inhibition of growth at 10 µM (HL-60(TB)) [%]	inhibition of growth at 10 µM (CCRF-CEM) [%]	inhibition of growth at 10 µM [8] [%]	inhibition of growth at 10 µM [9] [%]
Cc1ccc(-c2nc3ccc(Cl)cc3c(=O)n2NC(=O)CNN)cc1	40	62	25	35	80	41	11	27	25	< 10	28	49	35	83	34	< 10	12	< 10	23	
Cc1ccc(C2=Nc3ccc(Cl)cc3C3=NNCC(=O)NN23)cc1	< 10	11	18	14	< 10	< 10	< 10	< 10	< 10	< 10	< 10	< 10	< 10	< 10	12	< 10	< 10	< 10	< 10	< 10
Cc1ccc(-c2nc3ccc(Cl)cc3c3nnnn23)cc1	< 10	27	24	25	< 10	< 10	< 10	< 10	< 10	< 10	< 10	< 10	< 10	51	11	< 10	< 10	< 10	< 10	< 10
Cc1ccc(-c2nc3ccc(Cl)cc3c3nnc(S)n23)cc1	< 10	16	< 10	15	< 10	< 10	12	< 10	< 10	< 10	< 10	< 10	27	< 10	11	13	< 10	12	< 10	< 10
